From PubChem BioAssay
An excerpt weighted towards active compounds, which were near 1.9% of everything screened.
FAS-TE inh – blocks the thioesterase domain of human fatty acid synthase; P49327; 360,000 compounds, 0.67% hits; inhibition, % at 15 µM; recombinant FAS-TE, OMFH fluorogenic substrate, fluorescence endpoint;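 active = compounds whose normalised, plate-corrected inhibition of enzyme fluorescence in the single-dose primary screen is 50% or more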;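 also: 0% = DMSO with enzyme and 100% = substrate without enzyme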
STEP block – inhibitors of human striatal-enriched phosphatase STEP; P54829; recombinant STEP, OMFP fluorogenic substrate, fluorescence; inhibition, % at 20 µM; 360,000 compounds, 0.25% hits; AID 588621;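 active = inhibition at 20 µM, scaled per plate between control wells, above about 37%, limit read from the data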;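 also: 0% = DMSO with enzyme and substrate and 100% = substrate only without enzyme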
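System: STEP phosphatase, cell-free reaction; Buffer or medium: Bis-Tris pH 6.0 buffer with DTT, detergent; Incubation: 20 min at room temperature, dark; Measured by: fluorescence, 480/540 nm.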
Scp1 inh – inhibitors of human Scp-1 phosphatase; 340,000 compounds, 0.88% hits; AID 493091; Q9GZU7; inhibition, % at 20 µM; Recombinant Scp1, phosphopeptide, malachite green phosphate absorbance;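 active = inhibition above about 50% at 20 µM, limit read from the data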;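 also: plate controls were DMSO wells with enzyme for no effect and wells lacking enzyme for full effect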
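Times: enzyme reaction 45 min at room temperature, colour 5 min, stabilisation 30 min. Material: SCP-1 catalytic fragment, aa 76-261. Medium: Acidic Tris acetate buffer with magnesium and detergent. Signal: colorimetric free-phosphate detection, absorbance 630 nm. Read-out basis: % inhibition of SCP-1 phosphate liberation. Reagent: Phosphorylated 17-residue peptide substrate.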
SUMO1-SIM PPI – modulators of human SUMO1-mediated protein-protein interactions | 360,000 compounds, 0.33% hits | P63165 | SUMO1 binding to a labelled peptide, TR-FRET, 1 h | inhibition, % at 20 µM; in the data active = inhibition above about 37%
Target sequence (P63165 whole entry, looked up): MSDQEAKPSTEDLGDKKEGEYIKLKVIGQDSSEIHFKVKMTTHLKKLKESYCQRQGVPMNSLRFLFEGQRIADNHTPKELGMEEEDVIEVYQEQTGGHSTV
LMPTP inh – blocks human LMPTP phosphatase; P24666; AID 651560; recombinant LMPTP-A, OMFP fluorogenic substrate, fluorescence intensity; inhibition, % at 20 µM; 360,000 compounds, 0.22% hits;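 active = compounds that cut the enzyme signal by at least half of the control window in the single-dose screen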;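 also: plate controls were DMSO wells with enzyme plus substrate for no effect and substrate without enzyme for full effect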
Target sequence (P24666 whole entry, looked up): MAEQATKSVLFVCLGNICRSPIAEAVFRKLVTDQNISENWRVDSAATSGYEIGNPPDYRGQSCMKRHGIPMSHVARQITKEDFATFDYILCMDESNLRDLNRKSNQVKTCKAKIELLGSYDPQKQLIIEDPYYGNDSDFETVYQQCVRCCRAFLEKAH
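Test system: LMPTP-A phosphatase enzyme; input: 0.625 nM LMPTP-A final; reagent: OMFP substrate, 400 µM final; compound dosing: 20 µM single dose, 3% DMSO; incubation: 50 min dark incubation at room temperature; measured by: endpoint fluorescence intensity from OMFP dephosphorylation; measure: % inhibition relative to no-enzyme and uninhibited control wells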
STEP conf – STEP (human) phosphatase inhibition, single concentration confirmation; inhibition, % at 20 µM; recombinant STEP, OMFP fluorogenic substrate, fluorescence; 520 compounds, 32% hits; shares compounds with STEP block; call rule not given here;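 also: 0% = enzyme with substrate plus DMSO and 100% = substrate without enzyme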
* marks the source's active call; other numbers are inactive results; nt = no result given.

SMILES	FAS-TE inh	STEP block	Scp1 inh	SUMO1-SIM PPI	LMPTP inh	STEP conf
CCc1cccc(C)c1NC(=S)N(CCCN1CCOCC1)Cc1cccnc1	-4	41*	-5	4	-5	5
CSc1nsc(SCC(=O)NCc2ccc(C)cc2)n1	3	2	-6	8	0	nt
O=C(O)c1ccc(/C=N/Nc2nc3ccccc3[nH]2)cc1	-3	49*	38	-9	14	0
OCCN1CCN(C(=S)c2ccc(Cl)cc2)CC1	-7	70*	1	-1	1	13
Cc1ccc(S(=O)(=O)NCCN=Cc2ccc(N(C)C)cc2)cc1	-3	0	-5	-7	1	nt
CC(C)NC(=O)Nc1ccc2c(c1)C(=O)N([C@H](C)CO)C[C@H](C)[C@@H](CN(C)C(=O)Nc1ccccc1)O2	-1	1	-6	7	0	nt
COc1ccc(S(=O)(=O)Nc2noc3ccccc23)cc1	-2	84*	-8	2	-2	-11
COc1ccc(N2C(=O)N3[C@H](c4ccc(Cl)cc4)[C@@H]4C(=O)N(C5CCCCC5)C(=O)[C@@H]4[C@]3(C)C2=O)cc1	32	-2	-11	-1	-1	nt
O=C(Nc1ccc(OC(F)(F)F)cc1)C1CCCN(S(=O)(=O)c2cccnc2)C1 (configuration not stated)	4	39*	-3	1	1	3
NS(=O)(=O)c1ccc(NC(=S)NC2CC2)cc1	-5	0	-5	4	-1	nt
Cc1ccc(C)c(NC(=O)c2cccc(Oc3ccc([N+](=O)[O-])cc3Cl)c2)c1	36	77*	-8	-3	14	18
CN(Cc1c(C(=O)N/N=C/c2ccccc2)nnn1-c1nonc1N)c1ccccc1	15	0	-3	-2	0	nt
O=C1NC(=Nc2cccnc2)S/C1=C\c1cccc(F)c1	-4	57*	10	-14	-1	6
NS(=O)(=O)c1ccc(NC(=O)COC(=O)CNC(=O)C23CC4CC(CC(C4)C2)C3)cc1	-2	0	-1	3	0	nt
CCc1nc2ccc(C(=O)Nc3cc(-c4ccccc4)ccc3OC)cn2c1N(CCN(C)C)CC1CC1	-2	3	nt	-8	1	nt
Cc1cc2c(=O)cc(-c3ccccc3)oc2c(C(=O)O)c1C	-1	-2	nt	5	-1	nt
[O-][n+]1c(/C=C/c2ccccc2)ccc2ccccc21	4	1	-4	1	0	nt
C=C1[C@@H](OC(C)=O)C=C[C@@]2(C)C=CC(=O)[C@@](C)(OC(C)=O)[C@@H]2[C@@H](OC(C)=O)[C@]2(O)[C@@H](C)C(=O)O[C@H]2[C@H]1Cl	-4	0	nt	-3	0	nt
COC(=O)c1ccc(COC(=O)CCc2nc(-c3ccccc3)c(-c3ccccc3)o2)cc1	27	38*	-13	0	4	-5
Cc1ccccc1COc1cccc(/C=N/NC(=O)c2nnn(-c3nonc3N)c2C)c1	-5	91*	-3	1	36	0
CCCc1cc(C(=O)N2CCCC(C(=O)c3cccc4ccccc34)C2)n(C)n1 (configuration not stated)	9	49*	-3	-5	1	1
Cc1ccc(S(=O)(=O)N2CCCCC2)cc1NC(=O)c1ccc(=O)[nH]c1	-8	54*	nt	12	54*	66*
Cc1c(C(=O)N2CCCC(C)(C(=O)NS(=O)(=O)C3CC3)C2)oc2ccccc12 (configuration not stated)	-6	-2	nt	-1	4	nt
C/C(CC(=O)Nc1ccc2c(c1)OCCO2)=N\NC(=O)COc1ccccc1C	0	50*	2	1	0	6
O=C(Nc1cccc2ncccc12)c1ccccc1F	-5	-1	-4	-5	0	nt
CCN(C(=O)c1ccc2c(=O)n3c(nc2c1)CCCCC3)c1ccc(F)cc1	1	1	-5	-2	-2	nt
Cc1ccc(S(=O)(=O)N2CCN(c3ccnc4cc(Cl)ccc34)CC2)cc1C	46	1	3	6	7	nt
CCOc1ccc(CCNC(=O)CS(=O)(=O)Cc2nc(-c3ccc(OC)cc3)oc2C)cc1	-15	44*	22	4	25	19*
